# From PMC2077835 (Drug metabolism and disposition: the biological fate of …, 2006)
# What was measured:
# [1] = target: recombinant human CYP3A5 (Homo sapiens, UniProt P20815); assay: DB289 consumption by recombinant CYP3A5; type: in vitro ADME; conditions: 3.0 μM DB289, 50 pmol/ml P450, 15 min
# Procedure, shortened: (§1)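 Baculovirus-insect-cell Supersomes coexpressing human P450 with NADPH-P450 reductase; the CYP2E1 enzyme also had cytochrome b5. 3.0 μM substrate, 50 pmol/ml P450 (100 pmol/ml for CYP2C8 and CYP2C9), in 100 mM phosphate pH 7.4 with 3.3 mM MgCl2 and 1 mM NADPH, 37°C, 15 min. Quenched in ice-cold acidified acetonitrile with deuterated internal standard, then LC/MS/MS. Percent consumed relative to 0 min; control Supersomes; duplicates.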
# [2] = target: T1, CYP2E1 (Homo sapiens, UniProt P05181); assay: Inhibition of P450 activities by DB289: lauric acid 11-hydroxylation; type: in vitro ADME; conditions: 3.0 μM DB289, pooled HLMs 0.25 mg/ml
# Procedure, shortened: (§2)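 Test compound (3.0 μM) was preincubated 0 and 15 min with pooled microsomes (0.25 mg/ml) and 2 mM NADPH (final concentrations). A P450-selective marker substrate was then added and marker activity measured. Reference selective chemical inhibitors were run for comparison (none for CYP4A11). Solvent-only controls.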
# [3] = target: recombinant human CYP1A1 (Homo sapiens, UniProt P04798); assay: DB289 consumption by recombinant CYP1A1; type: in vitro ADME; conditions: 3.0 μM DB289, 50 pmol/ml P450, 15 min
# Procedure, shortened: as §1
# [4] = target: T2, recombinant CYP4F2 (Homo sapiens, UniProt P78329); assay: DB289 consumption by recombinant CYP4F2; type: in vitro ADME; conditions: 3.0 μM DB289, 50 pmol/ml P450, 15 min
# T2 sequence (P78329 5-520): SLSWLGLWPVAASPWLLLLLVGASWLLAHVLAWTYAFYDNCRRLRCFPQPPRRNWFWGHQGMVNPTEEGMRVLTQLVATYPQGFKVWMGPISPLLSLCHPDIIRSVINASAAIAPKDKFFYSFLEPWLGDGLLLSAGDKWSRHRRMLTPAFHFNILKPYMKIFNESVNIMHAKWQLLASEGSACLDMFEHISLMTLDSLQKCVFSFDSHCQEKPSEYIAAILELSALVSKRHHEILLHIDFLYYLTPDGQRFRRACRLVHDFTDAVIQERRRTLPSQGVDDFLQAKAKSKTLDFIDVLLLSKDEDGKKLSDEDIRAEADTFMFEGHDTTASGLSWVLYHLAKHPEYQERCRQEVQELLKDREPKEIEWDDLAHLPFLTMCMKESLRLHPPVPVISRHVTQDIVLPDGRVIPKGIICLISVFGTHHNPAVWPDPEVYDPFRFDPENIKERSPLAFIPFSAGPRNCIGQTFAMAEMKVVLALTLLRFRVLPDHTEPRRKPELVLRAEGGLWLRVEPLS
# Procedure, shortened: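 A second recombinant panel (Supersomes; the CYP2J2, CYP3A7 and CYP4F forms coexpressed with reductase and cytochrome b5). Each enzyme was incubated alone with 3.0 μM substrate and NADPH in pH 7.4 phosphate/MgCl2 at 37°C for 15 min. Acetonitrile quench with internal standard, centrifugation, LC/MS/MS. Percent consumed normalised to 0 min. Control Supersomes; means of duplicates.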
# [5] = target: T3, CYP2C9 (Homo sapiens, UniProt P11712); assay: DB289 consumption by recombinant CYP2C9; type: in vitro ADME; conditions: 3.0 μM DB289, 100 pmol/ml P450, 15 min
# Procedure, shortened: as §1
# [6] = target: T1, CYP2E1; assay: DB289 consumption by recombinant CYP2E1; type: in vitro ADME; conditions: 3.0 μM DB289, 50 pmol/ml P450, 15 min
# Procedure, shortened: as §1
# [7] = target: T4, CYP2A6 (Homo sapiens, UniProt P11509); assay: DB289 consumption by recombinant CYP2A6; type: in vitro ADME; conditions: 3.0 μM DB289, 50 pmol/ml P450, 15 min
# Procedure, shortened: as §1
# [8] = target: T3, CYP2C9; assay: Inhibition of P450 activities by DB289: diclofenac 4′-hydroxylation; type: in vitro ADME; conditions: 3.0 μM DB289, pooled HLMs 0.25 mg/ml
# Procedure, shortened: as §2
# [9] = DB289 consumption in 10 individual HLM samples, correlation analysis; type: in vitro ADME, human; conditions: 0.3 μM DB289
# Procedure, shortened: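 Ten individual human liver microsome samples, each characterised by the supplier for P450 marker activities. Standard NADPH incubations at 37°C began with 0.3 μM substrate. Rate of disappearance measured by LC/MS/MS and plotted against each P450 marker activity. Pearson r calculated; p < 0.05 taken as significant.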
# [10] = target: CYP2C19 (Homo sapiens, UniProt P33261); assay: Inhibition of P450 activities by DB289: S-mephenytoin 4′-hydroxylation; type: in vitro ADME; conditions: 3.0 μM DB289, pooled HLMs 0.25 mg/ml
# Procedure, shortened: as §2
# [11] = target: recombinant human CYP3A4 (Homo sapiens, UniProt P08684); assay: DB289 consumption by recombinant CYP3A4; type: in vitro ADME; conditions: 3.0 μM DB289, 50 pmol/ml P450, 15 min
# Procedure, shortened: as §1
# [12] = target: CYP2D6 (Homo sapiens, UniProt P10635); assay: Inhibition of P450 activities by DB289: debrisoquine 4-hydroxylation; type: in vitro ADME; conditions: 3.0 μM DB289, pooled HLMs 0.25 mg/ml
# Procedure, shortened: as §2
# [13] = ref Fitzpatrick et al., 2004; cited from earlier work
# [14] = target: recombinant human CYP1A2 (Homo sapiens, UniProt P05177); assay: DB289 consumption by recombinant CYP1A2; type: in vitro ADME; conditions: 3.0 μM DB289, 50 pmol/ml P450, 15 min
# Procedure, shortened: as §1
# [15] = tested on: CYP3A4/5; assay: Inhibition of P450 activities by DB289: testosterone 6β-hydroxylation; type: in vitro ADME, human; conditions: 3.0 μM DB289, pooled HLMs 0.25 mg/ml
# Procedure, shortened: as §2
# [16] = target: flavin monooxygenase 3 (FMO3) (Homo sapiens, UniProt P31513); assay: Incubation of DB289 with recombinant FMO3; type: in vitro ADME; conditions: FMO3 0.5 mg/ml
# Procedure, shortened: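 Baculovirus insect-cell-expressed human FMO3 at 0.5 mg/ml. Incubated with substrate under the conditions used for the liver-microsome consumption assay: pH 7.4 phosphate, MgCl2, NADPH, 37°C. Analysed by LC/MS/MS.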
# [17] = target: recombinant human CYP2B6 (Homo sapiens, UniProt P20813); assay: DB289 consumption by recombinant CYP2B6; type: in vitro ADME; conditions: 3.0 μM DB289, 50 pmol/ml P450, 15 min
# Procedure, shortened: as §1
# [18] = Kinetics of M1 formation by pooled HLMs; type: in vitro ADME, human
# Procedure, shortened: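 Initial-rate conditions (<20% substrate consumption). Pooled microsomes at 0.02 mg/ml with substrate from 0.05 μM upward, in 250 μl. Equilibrated 5 min at 37°C, started with NADPH, run 3 min. M1 measured by LC/MS/MS. Mean of duplicates fitted to Michaelis-Menten by nonlinear regression, with an Eadie-Hofstee plot; CLint = Vmax/Km.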
# [19] = target: T4, CYP2A6; assay: Inhibition of P450 activities by DB289: coumarin 7-hydroxylation; type: in vitro ADME; conditions: 3.0 μM DB289, pooled HLMs 0.25 mg/ml
# Procedure, shortened: as §2
# T3 sequence (P11712 whole entry): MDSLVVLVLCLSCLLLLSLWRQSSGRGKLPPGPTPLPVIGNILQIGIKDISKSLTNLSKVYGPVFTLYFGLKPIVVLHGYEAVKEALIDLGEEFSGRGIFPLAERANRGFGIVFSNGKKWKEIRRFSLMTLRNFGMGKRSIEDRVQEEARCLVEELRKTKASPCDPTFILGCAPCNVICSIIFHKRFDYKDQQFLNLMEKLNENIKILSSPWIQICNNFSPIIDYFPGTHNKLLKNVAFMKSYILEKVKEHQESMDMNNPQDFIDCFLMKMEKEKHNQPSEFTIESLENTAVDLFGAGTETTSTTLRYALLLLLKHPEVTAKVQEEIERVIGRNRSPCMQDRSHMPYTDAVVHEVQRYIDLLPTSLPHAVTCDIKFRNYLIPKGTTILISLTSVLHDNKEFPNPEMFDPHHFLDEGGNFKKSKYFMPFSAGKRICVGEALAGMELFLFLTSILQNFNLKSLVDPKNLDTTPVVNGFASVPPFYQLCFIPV
# T4 sequence (P11509 whole entry): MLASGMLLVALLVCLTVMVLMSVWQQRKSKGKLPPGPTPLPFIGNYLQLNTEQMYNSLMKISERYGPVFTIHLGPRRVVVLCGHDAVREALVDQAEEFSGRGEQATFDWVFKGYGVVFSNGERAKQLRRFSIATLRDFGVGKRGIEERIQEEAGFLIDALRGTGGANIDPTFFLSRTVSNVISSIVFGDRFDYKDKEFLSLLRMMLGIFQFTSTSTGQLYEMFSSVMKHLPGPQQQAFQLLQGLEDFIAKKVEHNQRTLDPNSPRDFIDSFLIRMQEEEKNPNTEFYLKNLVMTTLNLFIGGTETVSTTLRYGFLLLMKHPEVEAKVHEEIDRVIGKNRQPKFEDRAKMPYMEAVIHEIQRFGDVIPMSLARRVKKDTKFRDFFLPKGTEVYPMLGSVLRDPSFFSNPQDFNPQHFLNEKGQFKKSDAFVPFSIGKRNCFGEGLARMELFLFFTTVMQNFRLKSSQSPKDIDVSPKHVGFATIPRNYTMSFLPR
# T1 sequence (P05181 whole entry): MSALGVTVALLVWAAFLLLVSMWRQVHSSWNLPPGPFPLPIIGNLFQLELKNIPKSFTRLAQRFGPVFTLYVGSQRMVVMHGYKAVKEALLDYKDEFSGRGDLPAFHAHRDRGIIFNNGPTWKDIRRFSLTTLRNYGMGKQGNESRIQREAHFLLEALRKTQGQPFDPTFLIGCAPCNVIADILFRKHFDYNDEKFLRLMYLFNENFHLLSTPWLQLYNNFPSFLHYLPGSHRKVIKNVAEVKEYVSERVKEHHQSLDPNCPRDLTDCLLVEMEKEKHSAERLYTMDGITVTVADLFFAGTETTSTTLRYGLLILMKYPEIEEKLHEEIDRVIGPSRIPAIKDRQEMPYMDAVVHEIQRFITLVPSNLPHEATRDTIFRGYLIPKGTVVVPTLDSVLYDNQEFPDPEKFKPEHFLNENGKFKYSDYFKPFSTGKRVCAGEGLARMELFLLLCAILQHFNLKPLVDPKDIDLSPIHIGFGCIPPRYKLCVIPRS
# Chain of recombinant human CYP3A5 (P20815 whole entry): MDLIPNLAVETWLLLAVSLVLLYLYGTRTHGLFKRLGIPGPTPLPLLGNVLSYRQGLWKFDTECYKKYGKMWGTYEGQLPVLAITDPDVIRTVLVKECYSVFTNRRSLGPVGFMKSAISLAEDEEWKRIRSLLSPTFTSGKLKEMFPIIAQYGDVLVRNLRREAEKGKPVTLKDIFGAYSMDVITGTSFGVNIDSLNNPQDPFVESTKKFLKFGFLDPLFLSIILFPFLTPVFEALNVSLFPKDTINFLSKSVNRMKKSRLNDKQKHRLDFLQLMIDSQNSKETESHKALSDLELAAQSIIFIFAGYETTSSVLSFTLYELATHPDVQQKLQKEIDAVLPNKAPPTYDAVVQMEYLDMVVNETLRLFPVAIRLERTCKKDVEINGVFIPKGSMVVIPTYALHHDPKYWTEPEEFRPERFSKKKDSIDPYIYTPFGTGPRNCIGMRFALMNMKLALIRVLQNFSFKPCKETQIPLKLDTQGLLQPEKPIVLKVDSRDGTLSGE
# Chain of flavin monooxygenase 3 (FMO3) (P31513 whole entry): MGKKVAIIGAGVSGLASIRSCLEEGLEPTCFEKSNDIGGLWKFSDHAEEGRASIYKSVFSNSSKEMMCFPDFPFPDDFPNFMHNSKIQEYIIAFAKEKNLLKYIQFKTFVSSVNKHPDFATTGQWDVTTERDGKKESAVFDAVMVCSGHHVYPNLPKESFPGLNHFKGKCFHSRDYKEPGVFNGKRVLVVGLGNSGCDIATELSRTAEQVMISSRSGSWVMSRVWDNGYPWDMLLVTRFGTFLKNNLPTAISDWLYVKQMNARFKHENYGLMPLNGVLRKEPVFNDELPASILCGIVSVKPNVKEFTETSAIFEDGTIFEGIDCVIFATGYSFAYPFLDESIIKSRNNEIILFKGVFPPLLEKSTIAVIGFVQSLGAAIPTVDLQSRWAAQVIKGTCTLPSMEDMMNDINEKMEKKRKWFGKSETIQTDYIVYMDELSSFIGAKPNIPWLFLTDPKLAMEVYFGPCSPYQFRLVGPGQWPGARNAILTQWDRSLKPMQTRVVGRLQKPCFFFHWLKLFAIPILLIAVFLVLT
# Chain of recombinant human CYP3A4 (P08684 2-503 limits assumed): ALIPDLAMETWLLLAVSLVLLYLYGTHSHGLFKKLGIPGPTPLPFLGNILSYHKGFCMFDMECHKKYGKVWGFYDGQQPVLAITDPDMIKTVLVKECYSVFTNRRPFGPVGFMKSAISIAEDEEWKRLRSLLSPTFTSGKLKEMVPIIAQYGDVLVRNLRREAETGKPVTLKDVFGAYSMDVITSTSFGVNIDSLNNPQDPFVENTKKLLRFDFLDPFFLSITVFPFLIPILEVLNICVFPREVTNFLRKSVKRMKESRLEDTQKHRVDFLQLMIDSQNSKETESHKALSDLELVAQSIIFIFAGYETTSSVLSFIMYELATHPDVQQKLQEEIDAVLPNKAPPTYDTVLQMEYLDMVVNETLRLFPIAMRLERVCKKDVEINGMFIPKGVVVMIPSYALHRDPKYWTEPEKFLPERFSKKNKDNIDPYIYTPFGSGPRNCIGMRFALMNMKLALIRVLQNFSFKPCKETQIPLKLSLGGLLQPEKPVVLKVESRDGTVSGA
# Chain of recombinant human CYP1A2 (P05177 2-516 limits assumed): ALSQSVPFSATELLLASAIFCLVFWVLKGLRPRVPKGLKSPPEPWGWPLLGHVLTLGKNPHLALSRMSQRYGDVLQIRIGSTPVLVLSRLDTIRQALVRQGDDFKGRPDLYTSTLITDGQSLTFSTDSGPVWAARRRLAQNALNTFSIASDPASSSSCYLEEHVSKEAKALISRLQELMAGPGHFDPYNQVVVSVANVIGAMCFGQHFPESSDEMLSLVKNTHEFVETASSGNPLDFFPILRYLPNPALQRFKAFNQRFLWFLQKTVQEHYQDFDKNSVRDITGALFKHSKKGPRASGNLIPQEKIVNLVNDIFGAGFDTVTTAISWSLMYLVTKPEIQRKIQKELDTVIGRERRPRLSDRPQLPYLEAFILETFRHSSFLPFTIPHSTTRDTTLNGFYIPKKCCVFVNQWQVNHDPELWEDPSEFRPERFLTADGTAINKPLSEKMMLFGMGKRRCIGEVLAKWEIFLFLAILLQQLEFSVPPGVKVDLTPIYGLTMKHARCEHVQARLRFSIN
# Chain of recombinant human CYP2B6 (P20813 whole entry): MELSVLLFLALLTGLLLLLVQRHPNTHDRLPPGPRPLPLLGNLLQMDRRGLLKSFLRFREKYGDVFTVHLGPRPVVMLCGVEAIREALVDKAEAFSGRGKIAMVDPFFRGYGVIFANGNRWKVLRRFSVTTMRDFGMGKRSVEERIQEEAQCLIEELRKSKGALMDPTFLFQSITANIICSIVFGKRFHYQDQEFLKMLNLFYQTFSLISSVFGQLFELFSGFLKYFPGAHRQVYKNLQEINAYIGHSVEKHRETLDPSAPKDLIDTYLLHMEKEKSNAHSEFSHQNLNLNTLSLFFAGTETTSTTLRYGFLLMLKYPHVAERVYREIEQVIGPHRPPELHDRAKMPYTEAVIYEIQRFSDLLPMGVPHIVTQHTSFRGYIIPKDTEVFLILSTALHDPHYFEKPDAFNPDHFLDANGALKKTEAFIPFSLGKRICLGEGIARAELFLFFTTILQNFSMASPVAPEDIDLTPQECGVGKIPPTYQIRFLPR
# Chain of CYP2C19 (P33261 whole entry): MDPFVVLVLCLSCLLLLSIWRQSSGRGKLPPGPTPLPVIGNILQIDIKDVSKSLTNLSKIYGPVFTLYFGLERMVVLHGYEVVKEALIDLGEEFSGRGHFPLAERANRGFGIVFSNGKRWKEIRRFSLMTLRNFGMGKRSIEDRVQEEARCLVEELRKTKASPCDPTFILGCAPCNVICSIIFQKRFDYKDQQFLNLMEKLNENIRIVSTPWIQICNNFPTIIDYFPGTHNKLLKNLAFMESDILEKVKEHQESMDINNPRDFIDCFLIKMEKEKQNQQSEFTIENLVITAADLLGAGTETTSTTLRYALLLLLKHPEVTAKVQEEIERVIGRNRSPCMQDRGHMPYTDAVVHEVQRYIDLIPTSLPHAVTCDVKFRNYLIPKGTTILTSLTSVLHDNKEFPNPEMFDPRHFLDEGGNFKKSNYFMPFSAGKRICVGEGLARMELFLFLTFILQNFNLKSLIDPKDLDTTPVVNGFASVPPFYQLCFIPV
structure (smiles),measurement,setting,value
"CON=C(N)c1ccc(-c2ccc(-c3ccc(C(N)=NOC)cc3)o2)cc1 [DB289, 2,5-bis(4-amidinophenyl)furan-bis-O-methylamidoxime]",percentage of substrate consumed,[1],8%
same,inhibition of CYP2E1 activity,[2],minimal to no inhibition
same,percentage of substrate consumed,[3],82%
same,percentage of substrate consumed,[4],98%
same,percentage of substrate consumed,[5],less than 5%
same,percentage of substrate consumed,[6],7%
same,percentage of substrate consumed,[7],less than 5%
same,inhibition of CYP2C9 activity,[8],20−25%
same,variation of rate of DB289 consumption among 10 individual HLMs,[9],4 fold
same,inhibition of CYP2C19 activity,[10],minimal to no inhibition
same,percentage of substrate consumed,[11],18%
same,inhibition of CYP2D6 activity,[12],minimal to no inhibition
same,plasma protein binding,[13],high plasma protein-binding
same,percentage of substrate consumed,[14],61%
same,inhibition of CYP3A activity,[15],minimal to no inhibition
same,metabolism of DB289 by recombinant human FMO3,[16],did not show any detectable metabolism
same,percentage of substrate consumed,[17],less than 5%
same,Vmax,[18]; DB289 O-demethylation in HLMs,3770 pmol/min/mg protein
same,Vmax,"[18]; M1 formation, 0.02 mg/ml HLM, 3 min",3.8 nmol/min/mg protein
same,Vmax,"[18]; M1 formation, 0.02 mg/ml HLM, 3 min, total P450",10.5 nmol/min/nmol P450
same,inhibition of CYP2A6 activity,[19],minimal to no inhibition
